Measurements collected from several papers.
Protocols differ between the studies behind these lines.
ABL1: Tyrosine-protein kinase ABL1 (ABL1, Homo sapiens, UniProt P00519)
ABL1 Y253F: Tyrosine-protein kinase ABL1 (ABL1, Homo sapiens, UniProt P00519, Y253F)
ABL1 phosphorylated: Tyrosine-protein kinase ABL1, phosphorylated (ABL1, Homo sapiens, UniProt P00519)
ABL1 M351T: Tyrosine-protein kinase ABL1 (ABL1, Homo sapiens, UniProt P00519, M351T)

For `Cc1nc(Nc2ncc(C(=O)Nc3c(C)cccc3Cl)s2)cc(N2CC[C@H](O)C2)n1`, the inhibition was 86% (ABL1; enzyme activity, inhibitor; 1 nM).
With `CN1CCN(C(=O)c2ccc(NC(=O)Nc3ccc(N(C)c4ccnc(Nc5ccc(CS(C)(=O)=O)cc5)n4)cc3)cc2)CC1` the remaining binding was 20% (ABL1 Y253F; binding; 1 µM).
With `N#Cc1ccc(NC(=O)Nc2ccccc2)cc1` the remaining binding was 83% (Tyrosine-protein kinase ABL1, non-phosphorylated (ABL1, Homo sapiens, UniProt P00519); cell-free assay, competition with immobilised ligand; 25 µM).
With `C1=C/COCc2cc(ccc2OCCN2CCCC2)Nc2nccc(n2)-c2cccc(c2)COC/1` the remaining binding was 15% (Tyrosine-protein kinase ABL1 (ABL1, Homo sapiens, UniProt P00519, Q252H); binding; 0.1 µM).
With `C#Cc1cc(-c2cc(Nc3nc(N[C@@H](C)c4ccc(F)cn4)ncc3Cl)n[nH]2)ccc1C=O` the inhibition was 16.6% (Tyrosine-protein kinase ABL1 (ABL1, Homo sapiens, UniProt P00519, H396P); enzyme activity, inhibitor; 0.2 µM).
With `CCCCC(=O)Nc1ccc(-c2ccc3ncn(CCC)c(=O)c3c2)cn1` the remaining binding was 93% (ABL1 phosphorylated; binding, competition with immobilised ligand; 0.5 µM).
For `Cc1nc(Nc2ncc(C(=O)Nc3c(C)cccc3Cl)s2)cc(N2CC[C@@H](N)C2)n1`, the inhibition was 93% (ABL1; enzyme activity, inhibitor; 1 nM).
`COc1ccc2[nH]c3c4[nH]c5ccc(OC)cc5c4c4c(c3c2c1)C(=O)NC4=O` gave a remaining binding of 68% (ABL1 M351T; binding; 1 µM).
`[2H]c1cc(C)c(NC(=O)c2cnc(Nc3cc(N4CC[C@H](O)C4)nc(C)n3)s2)c(Cl)c1` has an inhibition of 86% (ABL1; enzyme activity, inhibitor; 1 nM).
The remaining signal of `COc1ccc2oc(-c3ccc4nc(N)oc4c3)c/c(=N\c3ccccc3NC(=O)CCN)c2c1` is reported as 100% (ABL1 M351T; cell-free assay; 1 µM).
The inhibition of `C=CC(=O)N1CCC([C@@H]2CCNc3c(C(N)=O)c(-c4ccc(Oc5ccccc5)cc4)nn32)CC1` is reported as 32% (Tyrosine-protein kinase ABL1, phosphorylated (ABL1, Homo sapiens, UniProt P00519, Q252H); enzyme activity, inhibitor; 1 µM).
For `[2H]c1cc(C)c(NC(=O)c2cnc(Nc3cc(N4CC[C@@H](N)C4)nc(C)n3)s2)c(Cl)c1`, the inhibition was 86% (ABL1; enzyme activity, inhibitor; 1 nM).
`Cc1ccc(NC(=O)c2ccnc(C(F)(F)F)c2)cc1-c1cc(OCCO)nc(N2CCOCC2)c1` has a remaining binding of 100% (ABL1 Y253F; binding; 1 µM).
With `CC#CC(=O)N1CCC[C@H]1c1nc(-c2ccc(C(=O)Nc3ccccn3)cc2)c2c(N)nccn12` the inhibition was 19% (Tyrosine-protein kinase ABL1, non-phosphorylated (ABL1, Homo sapiens, UniProt P00519, T315I); enzyme activity, inhibitor; 1 µM).
With `[2H]c1cc(C)c(NC(=O)c2cnc(Nc3cc(N4CCCCC4)nc(C)n3)s2)c(Cl)c1` the inhibition was 96% (ABL1; enzyme activity, inhibitor; 1 nM).
The inhibition of `CO[C@@H]1[C@H](N(C)C(=O)c2ccccc2)C[C@H]2O[C@]1(C)n1c3ccccc3c3c4c(c5c6ccccc6n2c5c31)C(=O)NC4` is reported as 13% (Tyrosine-protein kinase ABL1, phosphorylated (ABL1, Homo sapiens, UniProt P00519, M351T); enzyme activity, inhibitor; 1 µM).
`C[C@H]1CC[C@H](n2c3cnccc3c3cnc(Nc4ccc5c(n4)CCN(C(=O)CO)C5)nc32)CC1` gave a remaining binding of 100% (ABL1 phosphorylated; binding, competition with immobilised ligand; 1 µM).
